Assay results from ChEMBL document CHEMBL2203146, “Search for anticonvulsant and analgesic active derivatives of dihydrofuran-2(3H)-one” (Bioorg Med Chem, 2012).
Activity calls are given as the source filed them.

Columns and labels:
Rattus norvegicus [1] = experiment: Neurotoxicity in Sprague-Dawley rat assessed as minimal motor impairment at 30 mg/kg, po after 4 hrs by rotorod test; format: toxicity, organism-based; design: dose 30 mg/kg, route oral; conditions: in vivo
Rattus norvegicus [2] = experiment: Neurotoxicity in Sprague-Dawley rat assessed as […] at 30 mg/kg, po after 2 hrs […]; format: toxicity, organism-based; design: dose 30 mg/kg, route oral; conditions: in vivo
Rattus norvegicus [3] = experiment: Neurotoxicity in Sprague-Dawley rat assessed as […] at 30 mg/kg, po after 1 hr […]; format: toxicity, organism-based; design: dose 30 mg/kg, route oral; conditions: in vivo
Rattus norvegicus [4] = experiment: Neurotoxicity in Sprague-Dawley rat assessed as minimal motor impairment at 30 mg/kg, po after 0.5 hr by rotorod test; format: toxicity, organism-based; design: dose 30 mg/kg, route oral; conditions: in vivo
Rattus norvegicus [5] = experiment: Neurotoxicity in Sprague-Dawley rat assessed as […] at 30 mg/kg, po after 0.25 hr […]; format: toxicity, organism-based; design: dose 30 mg/kg, route oral; conditions: in vivo
Rattus norvegicus [6] = experiment: Anticonvulsant activity in Sprague-Dawley rat assessed as protection against maximal electroshock-induced seizures at 30 mg/kg, po after 4 hrs; format: functional, organism-based; design: dose 30 mg/kg
Procedure, shortened: (§1)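 Male Sprague-Dawley rats (100–150 g), compound given orally at 30 mg/kg, dissolved in saline or suspended in 0.5% methylcellulose. Maximal electroshock seizures elicited with 60-cycle alternating current. Result recorded as number protected/number tested at each time point.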

Rattus norvegicus [7] = experiment: Anticonvulsant activity in Sprague-Dawley rat assessed as protection against maximal electroshock-induced seizures at 30 mg/kg, po after 2 hrs; format: functional, organism-based; design: dose 30 mg/kg; procedure, shortened: as §1
Rattus norvegicus [8] = experiment: Anticonvulsant activity in Sprague-Dawley rat assessed as protection against maximal electroshock-induced seizures at 30 mg/kg, po after 1 hr; format: functional, organism-based; design: dose 30 mg/kg; procedure, shortened: as §1
Rattus norvegicus [9] = experiment: Anticonvulsant activity in Sprague-Dawley rat assessed as protection against maximal electroshock-induced seizures at 30 mg/kg, po after 0.5 hr; format: functional, organism-based; design: dose 30 mg/kg; procedure, shortened: as §1
Rattus norvegicus [10] = experiment: Anticonvulsant activity in Sprague-Dawley rat assessed as protection against maximal electroshock-induced seizures at 30 mg/kg, po after 0.25 hr; format: functional, organism-based; design: dose 30 mg/kg; procedure, shortened: as §1
Mus musculus [11] = experiment: Anticonvulsant activity in albino CF1 mouse assessed as protection against subcutaneous metrazol-induced seizures at 30 to 300 mg/kg, ip after 0.5 to 4 hrs; format: functional, organism-based
Procedure, shortened: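 CF No. 1 male mice dosed ip at 30, 100 or 300 mg/kg (saline or 0.5% methylcellulose), then given pentetrazole 85 mg/kg sc as 0.5% solution in posterior midline. Watched 30 min. Protection means no threshold seizure (single clonic spasm episode of at least 5 s). Expressed as protected/tested.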

Mus musculus [12] = experiment: Neurotoxicity in albino CF1 mouse assessed as minimal motor impairment at 300 mg/kg, ip after 4 hrs by rotorod test; format: toxicity, organism-based; design: dose 300 mg/kg, route intraperitoneal; conditions: in vivo
Procedure, shortened: (§2)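 Rotarod in male CF No. 1 mice after ip dosing (30, 100, 300 mg/kg; saline or 0.5% methylcellulose) at 15–240 min. Knurled plastic rod, 1-inch diameter, 6 rpm. Toxicity means failing to stay on for 1 min on three successive attempts. Recorded as toxic/tested.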

Mus musculus [13] = experiment: Neurotoxicity in albino CF1 mouse assessed as minimal motor impairment at 300 mg/kg, ip after 0.5 hr by rotorod test; format: toxicity, organism-based; design: dose 300 mg/kg, route intraperitoneal; conditions: in vivo; procedure, shortened: as §2
Mus musculus [14] = experiment: Neurotoxicity in albino CF1 mouse assessed as minimal motor impairment at 100 mg/kg, ip after 4 hrs by rotorod test; format: toxicity, organism-based; design: dose 100 mg/kg, route intraperitoneal; conditions: in vivo; procedure, shortened: as §2
Mus musculus [15] = experiment: Neurotoxicity in albino CF1 mouse assessed as minimal motor impairment at 100 mg/kg, ip after 1 hr by rotorod test; format: toxicity, organism-based; design: dose 100 mg/kg, route intraperitoneal; conditions: in vivo; procedure, shortened: as §2
Mus musculus [16] = experiment: Neurotoxicity in albino CF1 mouse assessed as minimal motor impairment at 100 mg/kg, ip after 0.5 hr by rotorod test; format: toxicity, organism-based; design: dose 100 mg/kg, route intraperitoneal; conditions: in vivo; procedure, shortened: as §2
Mus musculus [17] = experiment: Neurotoxicity in albino CF1 mouse assessed as minimal motor impairment at 100 mg/kg, ip after 0.25 hr by rotorod test; format: toxicity, organism-based; design: dose 100 mg/kg, route intraperitoneal; conditions: in vivo; procedure, shortened: as §2
Mus musculus [18] = experiment: Anticonvulsant activity in albino CF1 mouse assessed as protection against maximal electroshock-induced seizures at 300 mg/kg, ip after 4 hrs; format: functional, organism-based; design: dose 300 mg/kg
Procedure, shortened: (§3)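 Male albino CF No. 1 mice (18–25 g) dosed ip at 30, 100 and 300 mg/kg in saline or 0.5% methylcellulose, tested 15, 30, 60 and 240 min after dosing. Maximal electroshock seizures elicited with 60-cycle alternating current. Scored as animals protected/animals tested, small qualitative groups.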

Mus musculus [19] = experiment: Anticonvulsant activity in albino CF1 mouse assessed as protection against maximal electroshock-induced seizures at 300 mg/kg, ip after 0.5 hr; format: functional, organism-based; design: dose 300 mg/kg; procedure, shortened: as §3
Mus musculus [20] = experiment: Anticonvulsant activity in albino CF1 mouse assessed as protection against maximal electroshock-induced seizures at 100 mg/kg, ip after 4 hrs; format: functional, organism-based; design: dose 100 mg/kg; procedure, shortened: as §3
Mus musculus [21] = experiment: Anticonvulsant activity in albino CF1 mouse assessed as protection against maximal electroshock-induced seizures at 100 mg/kg, ip after 1 hr; format: functional, organism-based; design: dose 100 mg/kg; procedure, shortened: as §3
Mus musculus [22] = experiment: Anticonvulsant activity in albino CF1 mouse assessed as protection against maximal electroshock-induced seizures at 100 mg/kg, ip after 0.5 hr; format: functional, organism-based; design: dose 100 mg/kg; procedure, shortened: as §3
Mus musculus [23] = experiment: Anticonvulsant activity in albino CF1 mouse assessed as protection against maximal electroshock-induced seizures at 100 mg/kg, ip after 0.25 hr; format: functional, organism-based; design: dose 100 mg/kg; procedure, shortened: as §3
Mus musculus [24] = experiment: Anticonvulsant activity in albino CF1 mouse assessed as protection against 6 Hz psychomotor seizure at 100 mg/kg, ip after 4 hrs by minimal clonic seizure test; format: functional, organism-based; design: dose 100 mg/kg
Procedure, shortened: (§4)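 Male albino CF No. 1 mice, 18–25 g. Compound dissolved in saline or suspended in 0.5% methylcellulose and given ip beforehand. Corneal stimulation with 0.2 ms monopolar rectangular pulses at 6 Hz for 3 s from a constant-current device. Mice restrained during stimulation, then released and observed for the minimal clonic seizure and automatistic behaviour.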

Mus musculus [25] = experiment: […] activity in ip dosed albino CF1 mouse assessed as inhibition of phenylbenzoquinone-induced writhing administered after 30 mins prior challenge; format: functional
Procedure, shortened: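 Male Albino Swiss (CD-1) mice, 6-8 per dose. Compound given ip in 0.5% methylcellulose. 30 min later, 0.25 ml of 0.02% phenylbenzoquinone injected. After 5 min, writhes counted over 10 min. % effect = (vehicle mean − drug mean)/vehicle mean × 100. ED50 derived; Student's t-test.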

Mus musculus [26] = experiment: Anticonvulsant activity in albino CF1 mouse assessed as protection against 6 Hz psychomotor seizure at 100 mg/kg, ip after 2 hrs by minimal clonic seizure test; format: functional, organism-based; design: dose 100 mg/kg; procedure, shortened: as §4
Mus musculus [27] = experiment: Anticonvulsant activity in albino CF1 mouse assessed as protection against 6 Hz psychomotor seizure at 100 mg/kg, ip after 1 hr by minimal clonic seizure test; format: functional, organism-based; design: dose 100 mg/kg; procedure, shortened: as §4
Mus musculus [28] = experiment: Anticonvulsant activity in albino CF1 mouse assessed as protection against 6 Hz psychomotor seizure at 100 mg/kg, ip after 0.5 hr by minimal clonic seizure test; format: functional, organism-based; design: dose 100 mg/kg; procedure, shortened: as §4
Mus musculus [29] = experiment: Anticonvulsant activity in albino CF1 mouse assessed as protection against 6 Hz psychomotor seizure at 100 mg/kg, ip after 0.25 hr by minimal clonic seizure test; format: functional, organism-based; design: dose 100 mg/kg; procedure, shortened: as §4
Mus musculus [30] = experiment: Neurotoxicity in albino CF1 mouse assessed as minimal motor impairment at 30 mg/kg, ip after 0.5 hr by rotorod test; format: toxicity, organism-based; design: dose 30 mg/kg, route intraperitoneal; conditions: in vivo
Procedure, shortened: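 Male albino CF No. 1 mice, compound ip in saline or 0.5% methylcellulose. Rotarod: 1-inch knurled rod at 6 rpm. Toxicity is failure to stay on the rod for 1 min on three successive attempts. Expressed as toxic/tested.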

Mus musculus [31] = experiment: Anticonvulsant activity in albino CF1 mouse assessed as protection against maximal electroshock-induced seizures at 30 mg/kg, ip after 0.5 hr; format: functional, organism-based; design: dose 30 mg/kg
Procedure, shortened: (§5)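 Male albino CF No. 1 mice, 18–25 g. Compound in saline or 0.5% methylcellulose, ip. Seizures elicited by 60-cycle alternating current maximal electroshock. Result expressed as animals protected/animals tested.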

Mus musculus [32] = experiment: Anticonvulsant activity in albino CF1 mouse assessed as protection against maximal electroshock-induced seizures at 30 mg/kg, ip after 4 hrs; format: functional, organism-based; design: dose 30 mg/kg; procedure, shortened: as §5

Row | SMILES | Activity (Mus musculus [11]) | Activity (Mus musculus [12]) | Activity (Mus musculus [13]) | Activity (Mus musculus [14]) | Activity (Mus musculus [16]) | Activity (Mus musculus [18]) | Activity (Mus musculus [19]) | Activity (Mus musculus [20]) | Activity (Mus musculus [22]) | Activity (Mus musculus [24]) | Activity (Mus musculus [26]) | Activity (Mus musculus [27]) | Activity (Mus musculus [28]) | Activity (Mus musculus [29]) | also measured
1 | C/C(Nc1ccccc1)=C1\CCOC1=O | inactive | Non-toxic | Toxic | Non-toxic | Non-toxic | inactive | Active | inactive | inactive |  |  |  |  |  | Activity (Rattus norvegicus [1]): Non-toxic; Activity (Rattus norvegicus [2]): Non-toxic; Activity (Rattus norvegicus [3]): Non-toxic; Activity (Rattus norvegicus [4]): Non-toxic; Activity (Rattus norvegicus [5]): Non-toxic; Activity (Rattus norvegicus [6]): inactive; Activity (Rattus norvegicus [7]): inactive; Activity (Rattus norvegicus [8]): inactive; Activity (Rattus norvegicus [9]): inactive; Activity (Rattus norvegicus [10]): inactive; Activity (Mus musculus [15]): Non-toxic; Activity (Mus musculus [17]): Non-toxic; Activity (Mus musculus [21]): inactive; Activity (Mus musculus [23]): Active
2 | NC(=O)c1ccccc1OC1CCOC1=O (racemic) | inactive | Non-toxic | Non-toxic | Non-toxic | Non-toxic | inactive | inactive | inactive | inactive | inactive | inactive | inactive | inactive | inactive | ED50 (Mus musculus [25]): 7.9 mg/kg
3 | Cl.O=C1OCCC1NC1CCCCC1 (racemic) | inactive | Non-toxic | Non-toxic | Non-toxic | Non-toxic | inactive | inactive | inactive | inactive | inactive | Active | inactive | inactive | inactive | Activity (Mus musculus [30]): Toxic; Activity (Mus musculus [31]): inactive; Activity (Mus musculus [32]): inactive
